Results reported in ChEMBL document CHEMBL4196152, “Controlling Ca2+ Permeable α-Amino-3-hydroxy-5-methyl-4-isoxazolepropionic Acid (AMPA) Receptors with Photochromic Ion Channel Blockers” (J Med Chem, 2018).
pIC50: −log10 of the molar value.

Legend:
Format in all cases: cell-based
[1] = target: Glutamate receptor 1 (Rattus norvegicus) (UniProt P19490); assay: Inhibition of rat GluA1 flip isoform expressed in Xenopus laevis oocytes assessed as inhibition of L-Glu-evoked currents at 100 nM under dark condition at -80 mV membrane potential by two electrode voltage-clamp assay
Procedure, shortened: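 TEVC on stage V–VI Xenopus laevis oocytes injected with GluA1 cRNA (13–46 nL) and recorded 1–3 days later at −80 mV and 23 °C. Bath solution (mM): 115 NaCl, 2 KCl, 5 HEPES, 1.8 BaCl₂, pH 7.6. Antagonist was co-applied with 300 µM L-glutamate in a dark room. Current was normalized to agonist alone; mean ± SEM, n = 3–16 oocytes.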

[2] = target: T1, Glutamate NMDA receptor; Grin1/Grin2a (Rattus norvegicus) (UniProt P35439+Q00959); assay: Inhibition of rat GluN1a/GluN2A expressed in Xenopus laevis oocytes assessed as inhibition of L-Glu and Gly-evoked currents at 100 nM under dark condition at -80 mV membrane potential by two electrode voltage-clamp assay
Procedure, shortened: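 Xenopus laevis oocytes (stage V–VI) were injected with GluN1 and GluN2A cRNA at a 1:10 ratio. Two-electrode voltage clamp was done 1–3 days post-injection at −80 mV and 23 °C in 115 NaCl/2 KCl/5 HEPES/1.8 BaCl₂ (mM), pH 7.6. Antagonist was co-applied with 100 µM L-glutamate plus 100 µM glycine in a dark room. Current was normalized to agonist-only; mean ± SEM, n = 3–16.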

[3] = target: Glutamate receptor 1 (Rattus norvegicus) (UniProt P19490); assay: Inhibition of rat GluA1 flip isoform expressed in Xenopus laevis oocytes assessed as inhibition of L-Glu-evoked currents at 100 nM under illumination with blue light at 470 nanometer at -80 mV membrane potential by two electrode voltage-clamp assay
Procedure, shortened: (§1)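 TEVC at −80 mV, 23 °C, on oocytes 1–3 days after cRNA injection. Bath: 115 NaCl, 2 KCl, 5 HEPES, 1.8 BaCl2 (mM), pH 7.6. Antagonist co-applied with 300 µM L-Glu; current normalized to agonist alone. Dark runs done in a dark room. IC50 from pooled data of 3–10 oocytes, fitted with a Hill equation. Single-concentration screens used 100 nM and 10 nM.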

Glutamate receptor 1 [4] = target: T2, Glutamate receptor 1 (Rattus norvegicus, UniProt P19490); assay: Inhibition of rat GluA1 flip isoform expressed in Xenopus laevis oocytes assessed as inhibition of L-Glu-evoked currents under dark condition at -80 mV membrane potential by two electrode voltage-clamp assay; procedure, shortened: as §1
[5] = target: T1, Glutamate NMDA receptor; Grin1/Grin2a (Rattus norvegicus); assay: Inhibition of rat GluN1a/GluN2A expressed in Xenopus laevis oocytes assessed as inhibition of L-Glu and Gly-evoked currents at 100 nM under illumination with blue light at 470 nanometer condition at -80 mV membrane potential by two electrode voltage-clamp assay
Procedure, shortened: (§2)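 Oocytes injected with a 1:10 GluN1:GluN2A cRNA ratio and clamped at −80 mV by TEVC, 23 °C. Bath: 115 NaCl, 2 KCl, 5 HEPES, 1.8 BaCl2 (mM), pH 7.6. Antagonist co-applied with 100 µM L-Glu plus 100 µM glycine; response normalized to agonist alone. Dark runs done in a dark room. IC50 fitted with a Hill equation to pooled data from 3–10 oocytes.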

[6] = target: T1, Glutamate NMDA receptor; Grin1/Grin2a (Rattus norvegicus); assay: Ratio of IC50 for inhibition of rat GluN1a/GluN2A expressed in Xenopus laevis oocytes under illumination with blue light at 470 nanometer condition to IC50 for inhibition of rat GluN1a/GluN2A expressed in Xenopus laevis oocytes under dark condition; procedure, shortened: as §2
[7] = target: T3, Glutamate NMDA receptor; Grin1/Grin2a (Rattus norvegicus, UniProt P35439+Q00959); assay: Inhibition of rat GluN1a/GluN2A expressed in Xenopus laevis oocytes assessed as inhibition of L-Glu and Gly-evoked currents under dark condition at -80 mV membrane potential by two electrode voltage-clamp assay; procedure, shortened: as §2
Glutamate receptor 1 [8] = target: T2, Glutamate receptor 1; assay: Inhibition of rat GluA1 flip isoform expressed in Xenopus laevis oocytes assessed as inhibition of L-Glu-evoked currents under illumination with blue light at 470 nanometer at -80 mV membrane potential by two electrode voltage-clamp assay; procedure, shortened: as §1
[9] = target: T3, Glutamate NMDA receptor; Grin1/Grin2a; assay: Inhibition of rat GluN1a/GluN2A expressed in Xenopus laevis oocytes assessed as inhibition of L-Glu and Gly-evoked currents under illumination with blue light at 470 nanometer condition at -80 mV membrane potential by two electrode voltage-clamp assay; procedure, shortened: as §2

Glutamate receptor 1 (Rattus norvegicus), sequence (P19490 whole entry, canonical isoform): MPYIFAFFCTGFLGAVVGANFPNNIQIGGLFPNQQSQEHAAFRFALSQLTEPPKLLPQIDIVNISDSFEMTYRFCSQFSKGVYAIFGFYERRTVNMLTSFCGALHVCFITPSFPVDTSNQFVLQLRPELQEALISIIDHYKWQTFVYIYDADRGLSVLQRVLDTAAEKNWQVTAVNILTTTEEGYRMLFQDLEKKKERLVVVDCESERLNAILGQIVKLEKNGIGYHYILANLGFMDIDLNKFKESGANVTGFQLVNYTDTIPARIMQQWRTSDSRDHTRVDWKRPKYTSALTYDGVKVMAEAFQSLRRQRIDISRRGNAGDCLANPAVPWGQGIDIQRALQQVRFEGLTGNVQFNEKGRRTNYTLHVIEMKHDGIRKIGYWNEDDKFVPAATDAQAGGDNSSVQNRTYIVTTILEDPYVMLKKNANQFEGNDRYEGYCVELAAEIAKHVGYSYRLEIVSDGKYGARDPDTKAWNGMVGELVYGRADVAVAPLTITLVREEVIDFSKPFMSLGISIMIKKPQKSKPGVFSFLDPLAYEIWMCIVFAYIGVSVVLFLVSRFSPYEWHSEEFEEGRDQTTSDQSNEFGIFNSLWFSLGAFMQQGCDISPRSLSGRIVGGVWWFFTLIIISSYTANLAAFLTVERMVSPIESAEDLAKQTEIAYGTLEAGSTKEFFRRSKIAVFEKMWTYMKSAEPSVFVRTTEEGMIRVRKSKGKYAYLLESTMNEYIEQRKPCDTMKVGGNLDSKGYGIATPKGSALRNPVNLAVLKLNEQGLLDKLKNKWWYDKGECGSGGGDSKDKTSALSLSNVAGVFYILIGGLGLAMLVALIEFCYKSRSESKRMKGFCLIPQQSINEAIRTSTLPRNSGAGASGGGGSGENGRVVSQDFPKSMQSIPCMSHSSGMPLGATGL
T2 sequence (P19490 whole entry, canonical isoform): as above

Row | SMILES | inhibition [1] | other results
1 | CN(C)c1ccc(/N=N/c2cccc(C(=O)N[C@@H](CC(N)=O)C(=O)NCCCCNCCCCCCCCNC(=O)[C@@H](N)CCCNC(=N)N)c2)cc1 | > 70% | –
2 | CCN(CC)c1ccc(/N=N/c2cccc(C(=O)N[C@@H](CC(N)=O)C(=O)NCCCCNCCCCCCCCNC(=O)[C@@H](N)CCCNC(=N)N)c2)cc1 | > 70% | –
3 | CN(C)c1ccc(/N=N/c2cccc(C(=O)NCCCCCCCCCNCCCNC(=O)[C@@H](N)CCCNC(=N)N)c2)cc1 | 20 to 50% | –
4 | CN(C)c1ccc(/N=N/c2ccc(C(=O)N[C@@H](CC(N)=O)C(=O)NCCCCCCCCCNCCCNC(=O)[C@@H](N)CCCNC(=N)N)cc2)cc1 | 20 to 50% | –
5 | CCN(CC)c1ccc(/N=N/c2cccc(C(=O)NCCCCCCCCCNCCCNC(=O)[C@@H](N)CCCNC(=N)N)c2)cc1 | 20 to 50% | –
6 | N=C(N)NCCC[C@H](N)C(=O)NCCCCCCCCNCCCCNC(=O)[C@H](CC(N)=O)NC(=O)c1ccc(/N=N/c2ccccc2)cc1 | – | inhibition [2]: 70 to 80%
7 | N=C(N)NCCC[C@H](N)C(=O)NCCCCCCCCNCCCCNC(=O)[C@H](CC(N)=O)NC(=O)c1cccc(/N=N/c2ccccc2)c1 | – | inhibition [2]: 70 to 80%
8 | CCN(CC)c1ccc(/N=N/c2ccc(C(=O)NCCCCCCCCCNCCCNC(=O)[C@@H](N)CCCNC(=N)N)cc2)cc1 | 20 to 50% | –
9 | N=C(N)NCCC[C@H](N)C(=O)NCCCNCCCCCCCCCNC(=O)c1cccc(/N=N/c2ccccc2)c1 | – | inhibition [2]: 70 to 80%
10 | CCN(CC)c1ccc(/N=N/c2cccc(C(=O)N[C@@H](CC(N)=O)C(=O)NCCCCCCCCCNCCCNC(=O)[C@@H](N)CCCNC(=N)N)c2)cc1 | 20 to 50% | –
11 | CCN(CC)c1ccc(/N=N/c2ccc(C(=O)N[C@@H](CC(N)=O)C(=O)NCCCCCCCCCNCCCNC(=O)[C@@H](N)CCCNC(=N)N)cc2)cc1 | 20 to 50% | –
12 | CN(C)c1ccc(/N=N/c2cccc(C(=O)N[C@@H](CC(N)=O)C(=O)NCCCCCCCCCNCCCNC(=O)[C@@H](N)CCCNC(=N)N)c2)cc1 | 20 to 50% | –
13 | CCN(CC)c1ccc(/N=N/c2ccc(C(=O)N[C@@H](CC(N)=O)C(=O)NCCCCCCCCNCCCCNC(=O)[C@@H](N)CCCNC(=N)N)cc2)cc1 | 60% | inhibition [3]: 20%; inhibition [2]: < 5%; pIC50 (Glutamate receptor 1 [4]): 8.10; inhibition [5]: < 5%; Ratio IC50 [6]: 8; pIC50 [7]: 5.96; pIC50 (Glutamate receptor 1 [8]): 7.21; pIC50 [9]: 5.92
14 | CN(C)c1ccc(/N=N/c2ccc(C(=O)NCCCCCCCCCNCCCNC(=O)[C@@H](N)CCCNC(=N)N)cc2)cc1 | 20 to 50% | –
15 | CN(C)c1ccc(/N=N/c2ccc(C(=O)N[C@@H](CC(N)=O)C(=O)NCCCCNCCCCCCCCNC(=O)[C@@H](N)CCCNC(=N)N)cc2)cc1 | > 70% | –
